Laboratory results: publication PMC7302971 (Bioorganic chemistry, 2020)
Read-outs that look alike come from different tables or passages of the source.

Assays:
[1] = molecular target: HDAC2 (Homo sapiens, UniProt Q92769); test: HDAC enzyme activity assay; format: biochemical
Summary of the method: (§1)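 Commercial enzyme was preincubated with serial inhibitor dilutions for 60 min at 30 °C in 25 mM Tris-HCl pH 8.0, 75 mM KCl and 0.001% Pluronic F-127. Reaction was started with 50 μM Boc-Lys(acetyl)-AMC, run 60 min at 30 °C, and stopped with 4.17 μM SAHA. Trypsin (0.4 mg/ml) released AMC, read at Ex 350/Em 450 nm. IC50 came from a four-parameter logistic fit.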

[2] = molecular target: HDAC1 (Homo sapiens, UniProt Q13547); test: HDAC enzyme activity assay; format: biochemical
Summary of the method: as §1

[3] = molecular target: T1, HDAC8 (Homo sapiens, UniProt Q9BY41); test: HDAC enzyme activity assay; format: biochemical; details: for remaining activity at 50 µM: read-out: Residual HDAC8 activity at 50 μM
T1 sequence (Q9BY41 1-377): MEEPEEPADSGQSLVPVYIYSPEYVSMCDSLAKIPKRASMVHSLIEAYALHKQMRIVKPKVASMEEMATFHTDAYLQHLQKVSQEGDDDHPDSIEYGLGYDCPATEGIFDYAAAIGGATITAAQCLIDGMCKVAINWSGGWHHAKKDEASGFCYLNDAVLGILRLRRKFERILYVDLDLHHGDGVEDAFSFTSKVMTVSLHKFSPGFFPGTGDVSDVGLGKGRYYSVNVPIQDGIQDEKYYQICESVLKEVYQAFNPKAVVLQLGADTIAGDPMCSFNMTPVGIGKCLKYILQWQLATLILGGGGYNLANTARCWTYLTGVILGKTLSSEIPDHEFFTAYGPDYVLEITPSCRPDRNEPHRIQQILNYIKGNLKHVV
Summary of the method: (§2)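 HDAC4 and HDAC8 were in-house recombinant enzymes. Each was preincubated with inhibitor, either a single 50 μM screen or serial dilutions, for 60 min at 30 °C in Tris-HCl pH 8.0/KCl/Pluronic buffer. Substrate was 20 μM Boc-Lys(trifluoroacetyl)-AMC for 60 min at 30 °C, stopped with 1.7 μM SATFMK, and developed with trypsin. AMC fluorescence was read at 350/450 nm and reported as residual activity or as IC50 from a four-parameter logistic fit.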

[4] = tested on: K-562 leukemia cells; test: Differential Nuclear Staining; format: cell-based, human
Summary of the method: (§3)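 Cells were seeded at 10,000/well and exposed to test compound for 48 h at 1% (v/v) final DMSO. The first screen used a single concentration with controls in quadruplicate. Dose-response used 0.5–100 μM in triplicate. Controls: DMSO vehicle, hydrogen peroxide (positive), untreated (negative). Hoechst 33342 plus PI were added 2 h before automated imaging, and colocalised signal was scored as dead. […] Two-tailed t-test versus DMSO.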

[5] = molecular target: T2, HDAC7 (Homo sapiens, UniProt Q8WUI4); test: HDAC enzyme activity assay; format: biochemical
T2 sequence (Q8WUI4 1-952): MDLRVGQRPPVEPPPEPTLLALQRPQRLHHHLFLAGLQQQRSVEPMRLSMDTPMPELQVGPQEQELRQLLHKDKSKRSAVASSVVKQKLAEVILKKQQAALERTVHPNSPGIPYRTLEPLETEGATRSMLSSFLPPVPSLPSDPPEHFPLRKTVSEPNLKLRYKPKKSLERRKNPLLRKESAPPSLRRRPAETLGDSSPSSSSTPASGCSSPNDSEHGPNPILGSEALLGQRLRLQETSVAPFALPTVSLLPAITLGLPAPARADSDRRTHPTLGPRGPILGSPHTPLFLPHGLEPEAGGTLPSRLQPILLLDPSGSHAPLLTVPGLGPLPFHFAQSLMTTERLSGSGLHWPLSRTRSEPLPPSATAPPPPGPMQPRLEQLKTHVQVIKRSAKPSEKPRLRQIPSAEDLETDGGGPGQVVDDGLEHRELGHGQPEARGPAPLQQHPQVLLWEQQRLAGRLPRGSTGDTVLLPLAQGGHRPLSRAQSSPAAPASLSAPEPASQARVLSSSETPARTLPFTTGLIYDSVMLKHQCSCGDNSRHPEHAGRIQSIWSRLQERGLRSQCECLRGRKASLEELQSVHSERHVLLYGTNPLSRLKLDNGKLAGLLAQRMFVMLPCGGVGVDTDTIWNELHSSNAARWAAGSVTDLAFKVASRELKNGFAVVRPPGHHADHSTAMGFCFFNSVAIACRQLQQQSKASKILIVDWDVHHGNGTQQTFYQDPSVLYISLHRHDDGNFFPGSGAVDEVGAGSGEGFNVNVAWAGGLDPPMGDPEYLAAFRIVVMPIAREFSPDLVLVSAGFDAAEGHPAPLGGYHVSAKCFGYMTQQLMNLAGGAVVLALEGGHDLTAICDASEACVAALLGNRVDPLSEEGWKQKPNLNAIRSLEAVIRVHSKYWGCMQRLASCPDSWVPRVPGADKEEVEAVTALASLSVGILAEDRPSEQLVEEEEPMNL
Summary of the method: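 Commercial HDAC7 was preincubated with serial inhibitor dilutions for 60 min at 30 °C in 25 mM Tris-HCl pH 8.0, 75 mM KCl and 0.001% Pluronic F-127. The AMC-substrate reaction ran 60 min at 30 °C, followed by trypsin development and fluorescence reading at Ex 350/Em 450 nm. IC50 came from a four-parameter logistic fit.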

[6] = tested on: CEM leukemia cells; test: Differential Nuclear Staining; format: cell-based, human; details: 48 h
Summary of the method: as §3

[7] = molecular target: HDAC4 (Homo sapiens, UniProt P56524); test: HDAC enzyme activity assay; format: biochemical; details: for remaining activity at 50 µM: read-out: Residual HDAC4 activity at 50 μM
Summary of the method: as §2

[8] = MTT cell viability assay, normal WBCs; format: cell-based; details: human
Summary of the method: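 Human WBCs were isolated from diluted blood on HiSep density medium (400 × g, 30 min, room temperature). Mononuclear cells were PBS-washed, RBC-lysed for 5 min, washed again and kept in RPMI 1640 at 37 °C in 5% CO2. Cells were seeded at about 5×10³ per well and exposed to test compound at 2.5–100 μM for 48 h.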

[9] = molecular target: HDAC5 (Homo sapiens, UniProt Q9UQL6); test: HDAC enzyme activity assay; format: biochemical
Summary of the method: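 Commercial HDAC5 was preincubated with serial inhibitor dilutions for 60 min at 30 °C in Tris-HCl pH 8.0 buffer. Reaction used 20 μM Boc-Lys(trifluoroacetyl)-AMC for 60 min at 30 °C and was stopped with 1.7 μM SATFMK. Trypsin development followed, then AMC fluorescence at 350/450 nm. IC50 came from a four-parameter logistic fit.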

[10] = read-out: IC50 HDAC4, HDAC panel, no unit in table, text b26: micromolar range

Sequence of HDAC4 (P56524 648-1057 limits assumed): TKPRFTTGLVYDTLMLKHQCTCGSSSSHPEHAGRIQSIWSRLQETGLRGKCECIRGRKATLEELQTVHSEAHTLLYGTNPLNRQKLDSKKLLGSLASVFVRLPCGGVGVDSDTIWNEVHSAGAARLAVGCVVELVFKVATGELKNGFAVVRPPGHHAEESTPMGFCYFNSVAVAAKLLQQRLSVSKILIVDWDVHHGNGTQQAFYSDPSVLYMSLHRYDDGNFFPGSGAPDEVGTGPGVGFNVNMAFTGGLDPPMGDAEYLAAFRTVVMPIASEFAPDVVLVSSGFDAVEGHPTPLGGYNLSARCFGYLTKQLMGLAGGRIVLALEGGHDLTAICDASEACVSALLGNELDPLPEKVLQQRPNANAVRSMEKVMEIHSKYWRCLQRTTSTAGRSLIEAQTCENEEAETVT
Sequence of HDAC2 (Q92769 whole entry): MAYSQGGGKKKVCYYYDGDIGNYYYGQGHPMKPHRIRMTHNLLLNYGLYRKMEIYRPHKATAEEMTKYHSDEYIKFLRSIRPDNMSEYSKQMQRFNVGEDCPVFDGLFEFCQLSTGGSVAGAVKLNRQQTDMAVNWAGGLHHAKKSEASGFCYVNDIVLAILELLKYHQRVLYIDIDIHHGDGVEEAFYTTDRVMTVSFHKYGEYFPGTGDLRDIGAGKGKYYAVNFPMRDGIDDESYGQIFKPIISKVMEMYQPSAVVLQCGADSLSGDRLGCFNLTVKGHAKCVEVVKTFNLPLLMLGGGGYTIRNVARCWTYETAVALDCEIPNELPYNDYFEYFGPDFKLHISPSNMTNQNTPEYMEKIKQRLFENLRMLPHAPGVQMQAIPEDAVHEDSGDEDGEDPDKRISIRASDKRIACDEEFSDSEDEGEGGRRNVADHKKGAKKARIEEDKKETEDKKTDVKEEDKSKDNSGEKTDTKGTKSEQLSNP
Sequence of HDAC5 (Q9UQL6 whole entry): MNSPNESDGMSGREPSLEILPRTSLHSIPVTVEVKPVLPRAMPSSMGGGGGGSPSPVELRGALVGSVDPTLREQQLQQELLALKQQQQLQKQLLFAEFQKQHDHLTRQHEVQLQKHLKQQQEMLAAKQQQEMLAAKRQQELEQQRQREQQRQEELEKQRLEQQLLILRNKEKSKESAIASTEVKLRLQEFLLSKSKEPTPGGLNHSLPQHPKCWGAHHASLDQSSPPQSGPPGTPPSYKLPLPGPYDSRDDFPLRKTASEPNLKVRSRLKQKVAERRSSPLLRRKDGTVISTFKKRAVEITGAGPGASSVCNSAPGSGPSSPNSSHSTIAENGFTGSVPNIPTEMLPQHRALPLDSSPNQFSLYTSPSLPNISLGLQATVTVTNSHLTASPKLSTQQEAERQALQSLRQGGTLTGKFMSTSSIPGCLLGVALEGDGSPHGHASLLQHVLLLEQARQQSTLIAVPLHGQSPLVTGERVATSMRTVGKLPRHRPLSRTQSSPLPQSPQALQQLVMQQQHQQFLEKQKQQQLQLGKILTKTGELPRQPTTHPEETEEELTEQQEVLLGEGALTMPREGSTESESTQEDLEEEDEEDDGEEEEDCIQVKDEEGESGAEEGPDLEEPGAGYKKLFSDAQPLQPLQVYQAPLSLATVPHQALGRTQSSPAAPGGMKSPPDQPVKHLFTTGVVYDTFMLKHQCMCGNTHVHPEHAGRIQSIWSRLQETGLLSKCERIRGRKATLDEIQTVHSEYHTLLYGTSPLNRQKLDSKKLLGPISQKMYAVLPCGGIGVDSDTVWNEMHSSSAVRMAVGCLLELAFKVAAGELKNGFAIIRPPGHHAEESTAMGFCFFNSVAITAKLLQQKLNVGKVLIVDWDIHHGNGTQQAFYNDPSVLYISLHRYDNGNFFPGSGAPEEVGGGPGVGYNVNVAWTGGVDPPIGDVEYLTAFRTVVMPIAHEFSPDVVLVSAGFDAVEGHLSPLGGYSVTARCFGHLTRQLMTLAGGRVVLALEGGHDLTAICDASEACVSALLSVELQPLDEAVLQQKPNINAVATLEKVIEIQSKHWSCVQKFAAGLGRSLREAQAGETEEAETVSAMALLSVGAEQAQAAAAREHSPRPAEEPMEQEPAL
Sequence of HDAC1 (Q13547 whole entry): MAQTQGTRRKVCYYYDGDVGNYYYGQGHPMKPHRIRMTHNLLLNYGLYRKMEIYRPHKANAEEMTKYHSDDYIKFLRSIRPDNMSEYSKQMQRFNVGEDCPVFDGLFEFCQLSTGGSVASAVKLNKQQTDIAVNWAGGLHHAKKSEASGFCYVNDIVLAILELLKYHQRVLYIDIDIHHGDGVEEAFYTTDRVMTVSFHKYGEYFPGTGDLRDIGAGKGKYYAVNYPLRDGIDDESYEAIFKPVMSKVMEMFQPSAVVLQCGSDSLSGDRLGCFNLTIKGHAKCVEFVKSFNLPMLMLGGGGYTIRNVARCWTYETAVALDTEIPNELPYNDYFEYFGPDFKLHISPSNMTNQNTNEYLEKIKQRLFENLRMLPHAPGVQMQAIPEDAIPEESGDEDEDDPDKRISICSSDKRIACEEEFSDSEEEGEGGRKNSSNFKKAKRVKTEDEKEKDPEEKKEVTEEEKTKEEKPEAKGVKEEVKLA

SMILES	IC50 [1] [µM]	IC50 [2] [µM]	IC50 [3] [µM]	remaining activity at 50 µM [3] [%]	CC50 ([4]; Homo sapiens, K562, 48 h) [µM]	IC50 [5] [µM]	CC50 ([6]; Homo sapiens) [µM]	IC50 [7] [µM]	IC50 [7, 10] [µM]	remaining activity at 50 µM [7] [%]	CC50 at 48 h [8] [µM]	IC50 [9] [µM]	cell death at 100 μM ([4]; K562, DNS assay, 48 h, 100 μM) [% cell death at 100 μM]	cell death at 100 μM ([6]; CEM, DNS assay, 100 μM) [% cell death at 100 μM]
O=C(CN1C(=O)SC(=Cc2ccccn2)C1=O)Nc1nc2ccccc2s1 [Compound P19, N-(benzo[d]thiazol-2-yl)-2-(2,4-dioxo-5-(pyridin-2-ylmethylene)thiazolidin-3-yl)acetamide]	41	> 50	9.3 ± 1	22	85.4 ± 3.25	> 50	79.9 ± 3.74	> 50	> 50	97	104	> 50		
Cc1c(NC(=O)CN2C(=O)SC(=Cc3ccccn3)C2=O)c(=O)n(-c2ccccc2)n1C [Compound P10, N-(1,5-dimethyl-3-oxo-2-phenyl-2,3-dihydro-1H-pyrazol-4-yl)-2-(2,4-dioxo-5-(pyridin-2-ylmethylene)thiazolidin-3-yl)acetamide]	45	> 50	23 ± 1.1	17		> 50		> 50	> 50	76		43	27.06	2.39
